This is a sample that favours compounds with a hit; in the whole collection about 2.1% have one here.
CD11b adhes enh – enhancers of human CD11b/CD18 binding to fibrinogen; 93,000 tested, 0.07% active; K562 CD11b/CD18 adhesion to fibrinogen, ATPlite luminescence; AID 1499; P05107+P11215; activation, % at 10 µM;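 active = 10 µM primary screen giving 50% or more activity, confirmed by 40% or more on retest at that dose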
TNAP act DEA – activators of human TNAP at intermediate phosphate acceptor. purified TNAP, CDP-star luminescence, 100 mM DEA, 30 min; hits give high values; scale: 0 levamisole-inhibited, 1 vehicle-only enzyme. activation factor at 20 µM. 64,000 tested, under 10 active;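 active = activation factor of at least 2 at 20 µM, relative to controls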
SF-1 act – activators of human nuclear receptor SF-1; CHO-K1 Gal4-SF-1 LBD luciferase reporter; % increase over DMSO SF-1-specific signal; activation, % at 10 µM; 65,000 tested, 1.9% active; AID 522;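 active = activation above the mean activation of all tested compounds plus 3 SD, cut at about 50% in these data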
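System: CHO-K1 cells with Gal4–hSF-1 LBD chimera plus Gal4-driven luciferase; quantity: 4,000 CHO-K1 cells per well; compound: one dose, 10 µM compound, 1% DMSO; times: 20 h compound treatment, 37 °C; measured by: SteadyLite luciferase luminescence; read-out: percent activation versus DMSO; benchmarks: DMSO and mock-transfected background; replicates: one test per compound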
RORA act – activators of human nuclear receptor RORA; CHO-K1 Gal4-RORA LBD luciferase reporter, luminescence; percent increase over mock-subtracted basal signal; 65,000 tested, 1.5% active; AID 560; activation, % at 10 µM; P35398;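 active = activation above the mean of all tested compounds plus 3 SD, cut at about 49% in these data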;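 also: 0% = DMSO-treated RORA cells and 100% = added signal equal to DMSO minus mock-transfected cells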
Target sequence (P35398 whole entry, looked up, the tested form may be a part): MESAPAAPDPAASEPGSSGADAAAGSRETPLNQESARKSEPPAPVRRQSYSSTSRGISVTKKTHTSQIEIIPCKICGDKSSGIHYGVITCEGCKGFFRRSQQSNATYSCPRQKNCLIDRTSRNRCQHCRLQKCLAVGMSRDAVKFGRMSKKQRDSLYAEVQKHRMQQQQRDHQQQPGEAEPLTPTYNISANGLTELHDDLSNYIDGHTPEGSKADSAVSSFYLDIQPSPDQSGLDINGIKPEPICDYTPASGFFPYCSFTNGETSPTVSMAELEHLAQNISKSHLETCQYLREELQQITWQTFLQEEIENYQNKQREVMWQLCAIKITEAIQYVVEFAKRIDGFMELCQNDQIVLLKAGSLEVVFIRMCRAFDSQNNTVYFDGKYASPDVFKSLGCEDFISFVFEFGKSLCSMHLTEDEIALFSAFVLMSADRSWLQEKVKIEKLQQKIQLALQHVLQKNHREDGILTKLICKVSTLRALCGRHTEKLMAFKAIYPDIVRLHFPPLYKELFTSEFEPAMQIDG
Mac1 fbg inh – CD11b/CD18-fibrinogen binding inhibition | 93,000 tested, 0.54% active | inhibition, % at 10 µM | P05107+P11215 | K562 CD11b/CD18 adhesion to fibrinogen, ATPlite luminescence; Mn2+ added to activate the integrin | AID 1497;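 active = primary inhibition of 50% or more at 10 µM, then 40% or more on retest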
MT1-MMP txn act – MT1-MMP promoter transcription activation; HT1080 MT1-MMP promoter luciferase reporter, luminescence, overnight; hits give high values; activation factor at 10 µM; 86,000 tested, 0.16% active; AID 750;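 active = activation factor of at least 2 for MT1-MMP transcription at 10 µM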
* hit, by the source's call.

`Oc1ccc(N=C/C=C/c2cccc(Br)c2)cc1-c1nc2ccccc2s1` gave CD11b adhes enh 9.0 and Mac1 fbg inh -12.4.
`CCN(CC)c1ccc2cc(-c3nnc(-c4ccncc4)o3)c(=O)oc2c1` gave CD11b adhes enh -2.4, TNAP act DEA 0.9, SF-1 act 73.2*, RORA act 25.0, Mac1 fbg inh -11.7 and MT1-MMP txn act 1.4.
Screening Cc1cc(NC(=O)NC(=O)c2cccc(OC(F)(F)C(F)F)c2)n[nH]1 returned CD11b adhes enh 41.0, TNAP act DEA 1, SF-1 act 81.3*, RORA act 52.4*, Mac1 fbg inh 4.9 and MT1-MMP txn act 1.6.
For O=C(c1cc(-c2ccccc2)on1)N1CCCC1 the results were CD11b adhes enh 5.2, TNAP act DEA 0.9, SF-1 act 56.7*, RORA act 24.6, Mac1 fbg inh -8.0 and MT1-MMP txn act 0.9.
For CC(C)CCn1cnc2c(NCc3ccccc3)ncnc21 the results were CD11b adhes enh -1.5 and Mac1 fbg inh -9.3.
For O=C(Nc1ccc2nc(-c3ccc(Br)o3)[nH]c2c1)c1cccs1 the results were CD11b adhes enh 1.8, TNAP act DEA 1, SF-1 act 6.0, RORA act 61.5*, Mac1 fbg inh -16.1 and MT1-MMP txn act 1.3.
For Cc1ccc(NC(=O)C2CCN(C(=O)NC3CCCCC3)CC2)cc1Cl the results were CD11b adhes enh 6.1, TNAP act DEA 0.9, SF-1 act 0.6, RORA act 1.5, Mac1 fbg inh -9.9 and MT1-MMP txn act 1.
Screening COc1ccc(-c2nsc3c(N4CCN(C(=O)c5ccco5)CC4)ncnc23)cc1 returned CD11b adhes enh 5.8, TNAP act DEA 0.9, SF-1 act 17.2, RORA act 23.9, Mac1 fbg inh -3.0 and MT1-MMP txn act 1.5.
For COC(=O)c1ccc(C(NC(=O)OCc2ccccc2)/C(I)=C/[C@@H](C)C(=O)NCCc2c[nH]c3ccccc23)cc1 (some centres undefined) the results were MT1-MMP txn act 1.1.
Nc1c(C(=O)NC2CCCC2)sc2nc(-c3cccs3)ccc12 was read as CD11b adhes enh 92.8, TNAP act DEA 0.9, SF-1 act 59.7*, RORA act 20.1, Mac1 fbg inh 7.1 and MT1-MMP txn act 1.
Screening Nc1nc(-c2ccccc2)cc(-c2ccccc2O)n1 returned CD11b adhes enh 5.2, TNAP act DEA 0.9, SF-1 act 18.8, RORA act 49.2*, Mac1 fbg inh 3.1 and MT1-MMP txn act 1.2.
Screening N#Cc1nc(COc2ccccc2F)oc1N1CCCCCC1 returned TNAP act DEA 0.9, SF-1 act 14.2, RORA act 34.3 and MT1-MMP txn act 2.2*.
For CC(=O)Nc1nc(-c2cccs2)cs1 the results were CD11b adhes enh -2.5, TNAP act DEA 0.9, SF-1 act 3.4, RORA act 16.1, Mac1 fbg inh -3.7 and MT1-MMP txn act 1.4.
For COC(=O)c1c(-c2ccc(C)cc2)csc1NC(=O)Cc1ccc(OC)c(OC)c1 the results were CD11b adhes enh -3.6 and Mac1 fbg inh 54.4*.
`COC(=O)c1[nH]c2cc(C)ccc2c1NC(=O)CN1CCCc2ccccc21` gave TNAP act DEA 1, SF-1 act 14.3, RORA act 7.7 and MT1-MMP txn act 2.2*.
Cc1ccc(-c2noc(C3CCCN(S(=O)(=O)c4ccc5ccccc5c4)C3)n2)o1 (centres undefined) was read as CD11b adhes enh 53.3*, Mac1 fbg inh 8.4 and MT1-MMP txn act 1.3.
For COc1cc(NC(=O)c2cccc3c2C(=O)N(Cc2cccnc2)C3)cc(OC)c1OC the results were CD11b adhes enh 2.0, TNAP act DEA 1, SF-1 act 11.5, RORA act -7.1, Mac1 fbg inh -3.5 and MT1-MMP txn act 0.9.
O=C(NC1CCN(C(=S)NCc2ccco2)CC1)NC12CC3CC(CC(C3)C1)C2 was read as CD11b adhes enh -3.8 and Mac1 fbg inh -1.4.
Screening COC(=O)C1CC1C(NC(=O)[C@@H]1CCCN1)c1ccccc1 (some centres undefined) returned MT1-MMP txn act 1.2.
`CC(C)C(=O)Nc1cccc(NC(=S)NC(=O)c2ccc(Cl)cc2)c1` gave CD11b adhes enh -3.1 and Mac1 fbg inh 23.9.
`O=[N+]([O-])c1cc(Br)c(O)c(/C=N/Nc2nnnn2-c2cccc3ccccc23)c1` gave CD11b adhes enh -8.1 and Mac1 fbg inh 88.0*.
CNc1sc(C(=O)c2ccc(F)cc2)c(N)c1-c1nc2ccccc2s1 was read as CD11b adhes enh 0.3, Mac1 fbg inh -1.5 and MT1-MMP txn act 1.6.
Brc1ccc(-c2nc(N/N=C/c3cccnc3)c3ccccc3n2)cc1 was read as CD11b adhes enh -7.4, Mac1 fbg inh 101.2* and MT1-MMP txn act 0.6.
`CC1(C)CC(=O)C(C=Nc2ccc3c(c2)OCO3)=C(O)C1` gave CD11b adhes enh 0.8, TNAP act DEA 0.9, SF-1 act 72.4*, RORA act 65.4*, Mac1 fbg inh -11.7 and MT1-MMP txn act 1.8.
O=c1oc2ccccc2c(O)c1C=NCc1ccccn1 was read as CD11b adhes enh 0.3, TNAP act DEA 0.8, SF-1 act 17.4, RORA act 11.1, Mac1 fbg inh -9.4 and MT1-MMP txn act 0.9.
Nc1ccc(O)c(-c2nc3ccccc3s2)c1 was read as CD11b adhes enh 64.0, TNAP act DEA 0.9, SF-1 act 39.8, RORA act 22.3, Mac1 fbg inh 0.1 and MT1-MMP txn act 2.1*.
Screening COc1cc(C(=O)Nc2ccc3c(c2)OCO3)ccc1-n1cnnn1 returned CD11b adhes enh 0.4, TNAP act DEA 0.9, SF-1 act -0.3, RORA act -7.9, Mac1 fbg inh -12.7 and MT1-MMP txn act 1.
Screening Cc1cc(NC(=O)c2noc3c2CCCCC3)no1 returned CD11b adhes enh 1.2, TNAP act DEA 0.9, SF-1 act 38.9, RORA act 58.4*, Mac1 fbg inh -2.4 and MT1-MMP txn act 1.7.
CC(C)(O)c1cc(=O)sc2nc3ccccc3n12 was read as TNAP act DEA 1, SF-1 act 53.4*, RORA act 71.1* and MT1-MMP txn act 1.2.
O=C(CN1CCN(Cc2ccc(Cl)cc2)C1=O)NCCCN1CCOCC1 was read as CD11b adhes enh 6.2 and Mac1 fbg inh -11.9.
For CCOC(=O)C1=C(C)NC(=O)NC1c1cccc(OC)c1OCc1ccccc1Cl (centres undefined) the results were CD11b adhes enh -0.7, Mac1 fbg inh -10.3 and MT1-MMP txn act 1.1.
c1ccc(CNc2ncnc3c2ncn3C2CCCCO2)cc1 (centres undefined) was read as CD11b adhes enh -0.7, TNAP act DEA 1, SF-1 act 60.4*, RORA act 68.5*, Mac1 fbg inh 1.8 and MT1-MMP txn act 1.7.
`Cc1cnc2cc(Cl)c(Cl)cc2n1` gave MT1-MMP txn act 1.1.
